Autophagy HCS – alters autophagy in cells | MEF GFP-LC3 puncta imaging; test concentration mostly 10 µM | calls only at 10 µM (by protocol) | actives 0.98% (n = 190,000);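 active means percentage of spot-positive cells more than 3 SD above its plate mean, without a fluorescence outlier flag or 80% toxicity; inconclusive means no clear call, values can overlap the other calls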;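 further: spot-positive cell cutoff set from DMSO-treated cells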
Dynein transport – dynein cargo transport inhibition | 3617.4 mouse cells, GR-EGFP nuclear translocation imaging; test concentration mostly 20 µM; stimulated with dexamethasone, 1 µM; stronger effect = lower value | z-score, hits read low | actives 0.47% (n = 220,000);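 active means plate z-score of nuclear minus cytoplasmic receptor signal below a set negative limit, without overly bright fluorescence or cell loss, cut at about -3.5 in these data, passing the limit was not always enough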;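 further: z-score of nuclear minus cytoplasmic ring GR-EGFP intensity difference per well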
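Buffer or medium: tet-free, stripped-serum medium; reagent: dexamethasone at 1.0 µM final, 30 min; incubation: 48 h induction, 1 h compound, 30 min dex at 37 °C; measured by: formaldehyde fixation, Hoechst nuclear stain, 10x automated fluorescence imaging; read-out: nuclear-to-cytoplasmic GR-EGFP distribution per well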
bCat nuc transl – alters nuclear translocation of beta-catenin in HeLa cells; immunofluorescence imaging; nuclear translocation activity, % at 5 µM; actives 0.3% (n = 190,000);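 active means nuclear translocation activity above 50% at 5 µM, with a well cell count of 50 or more; inconclusive means wells under 50 cells across six images, flagged as toxic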;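 further: per-cell ratio of nuclear to cytoplasmic median beta-catenin stain intensity; plate controls were DMSO negative control for no effect and GSK-3 inhibitor IX positive control for full effect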
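System: HeLa cells, endogenous beta-catenin; compound dosing: 5 µM primary single dose, 0.1% DMSO, 0.02–20 µM confirmation series; incubation: 24 h compound exposure at 37°C, 5% CO2; signal: beta-catenin immunofluorescence imaging with DAPI; evaluation: % activation, nuclear-to-cytoplasmic median beta-catenin signal ratio per cell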
MT stabilizer – microtubule stabilization, imaging screen; HeLa tubulin immunostaining HCS, 24 h; share of cells brighter than vehicle mean+2SD; % tubulin-high responders, % at 10 µM; actives 0.83% (n = 200,000);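 active means plate Z-score above 3 for both tubulin-high and condensed-nucleus cell shares, with cell loss under 80%, at 10 µM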;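 further: anti alpha tubulin signal scored within the nucleus-defined area of each cell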
CHOP inh – CHOP inhibition in unfolded protein response. CHO-K1 CHOP-promoter luciferase, tunicamycin-induced, 15-18 h. inhibition, % at 10 µM. actives 3.8% (n = 220,000). AID 2732;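 active means compounds that reduced the stress-induced luciferase reporter signal by more than about 70% of percent inhibition, limit read from the data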;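 further: 0% = tunicamycin plus vehicle and 100% = wells without tunicamycin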
Lmaj promast – reduces viability of Leishmania major promastigotes | actives 9% (n = 200,000) | inhibition, % at 10 µM | AID 1063 | resazurin fluorescence viability; in the data active means inhibition above about 50%;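 further: promastigotes grown with compound for 44 hours at 28 °C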
Dynein inh conf – dynein cargo transport inhibition, confirmation; actives 69% (n = 1,000); shares compounds with Dynein transport; 3617.4 GR-EGFP nuclear translocation imaging, dexamethasone-induced; AID 463116; calls only at 20 µM;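 active means inhibition of receptor movement into the nucleus at or above a set limit in both runs, with normal cell brightness and cell count; inconclusive means limit reached in only one run, brightness and count normal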;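 further: dexamethasone at 1 µM final in well for 30 min; nuclear minus cytoplasmic GR-EGFP mean intensity difference in channel 2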
Active calls of the source: *; i = inactive; u = inconclusive; x = no result given; + = active, no number. Hits are enriched below; roughly 12% of the tested compounds scored in any of these assays.

SMILES	Autophagy HCS	Dynein transport	bCat nuc transl	MT stabilizer	CHOP inh	Lmaj promast	Dynein inh conf
CCCc1nc2oc3c(Cl)ncnc3c2c2c1CCCC2	x	-5.5*	-1	x	-32	x	u
COc1ccc2c(=O)c(Oc3ccc(C(=O)O)cc3)c(C(F)(F)F)oc2c1	i	-0.54	-3	7	-4	-2	x
Cc1cc(NC(=O)c2cc(S(=O)(=O)N3CCCCC3)ccc2C)n(-c2ccccn2)n1	i	-0.0097	3	2	17	2	x
CCOc1ccc(C(=O)NCC(c2cccs2)N(C)C)cc1OCC (stereo unspecified)	i	0.15	-1	7	11	2	x
CCOC(=O)CS(=O)(=O)c1nc(-c2ccc(F)cc2)cc(C(F)(F)F)n1	i	-4.8	0	4	x	-3	+
Cc1cc(C(=O)CSc2ccc3c(c2)OCCO3)c(C)n1C1CC1	i	2.2	0	4	13	5	x
COc1ccc(NCC(=O)Nc2ccc(Br)cc2F)c(OC)c1	x	1.8	0	x	-1	x	x
Cc1cc(Oc2ccc(-c3ccccc3)cc2)n2ncnc2n1	i	-4.7*	4	3	-32	5	+
Cn1c(=O)oc2cc(S(=O)(=O)Nc3ccc4c(c3)OCCO4)ccc21	i	-4.3	-3	4	-6	63*	i
C[N+]1(CC#CC(O)(c2ccccc2)c2ccccc2)CCCC1	i	-0.57	2	4	27	-3	x
CCOC(=O)c1c(C)oc2c(CC(=O)c3ccccc3)c(Cl)c(O)c(O)c12	i	-0.12	0	4	47	-6	x
CC(C)(C)NC(=O)COC(=O)CCC(=O)c1cccs1	i	0.17	0	2	3	-2	x
COc1ccc(CN(CCC(c2ccccc2)c2ccc(OC(C)C)cc2)C(=O)CCl)cc1OC (stereo unspecified)	i	-6.9*	0	11	110*	100*	+
Clc1ccc(C2=NNC(=NCc3ccc4c(c3)OCO4)SC2)cc1	i	-1.2	-1	4	0	16	x
COc1ccc(-c2csc3nc(-c4cccnc4)nc(Cl)c23)cc1OC	i	-4.4*	1	4	55	54*	+
CCOc1ccc(C(=O)Nc2ccc(-c3nc4ccccc4[nH]3)cc2)cc1[N+](=O)[O-]	i	-0.089	x	5	-14	-3	x
COCCCN(Cc1ccco1)C(=O)Cn1ncc2c(=O)oc3ccc(C)cc3c21	x	-0.22	0	x	-11	x	x
O=C(c1ccccc1)c1ccccc1N1C(=O)C=CC1=O	x	-4.4*	-1	x	14	x	+
COc1cc(N2CCCC2)c(OC)cc1/C=C1/NC(=S)NC1=O	+	-4.4	4	4	11	96*	i
CC1(C)COC(/C=C/c2ccc([N+](=O)[O-])cc2)=N1	i	-4.1*	32	18*	-24	87*	+
CC(=O)N(C)Cc1ccc(C(=O)CCl)cc1	i	-4.6	-1	3	105*	101*	+
Cc1cccc(N(Cc2ccccc2)C(=O)CCl)c1	u	-5.7*	0	4	-98	81*	+
Cc1ccc(C2=Nc3ccccc3N=C(c3ccc([N+](=O)[O-])cc3)C2)c(O)c1	i	0.48	-1	3	-4	0	x
C/C(CCc1oc2c(Br)cc(Br)cc2c1-c1ccc(C)o1)=N\O	i	-4.1*	1	3	18	18	i
Cc1ccc(SC(=O)c2c([N+](=O)[O-])c(C)nn2C)cc1	x	-4.2*	-2	x	38	x	+
SMILES	Autophagy HCS	Dynein transport	bCat nuc transl	MT stabilizer	CHOP inh	Lmaj promast	Dynein inh conf
CCOC(=O)/C(=C\c1cccc(O)c1)c1nc2sc(C)c(C)c2c(=O)[nH]1	i	-4.4*	1	7	-84	99*	+
COC(=O)c1ccc(-n2c(C)cc(/C=N/n3cnnc3)c2C)cc1	i	0.86	-2	3	37	10	x
COC(=O)NC(=C(Cl)Cl)S(=O)(=O)c1ccccc1	i	-5.8*	5	3	-73	97*	+
O=C(Oc1ccccc1C(=O)Nc1ccccc1)c1ccc(Br)c([N+](=O)[O-])c1	i	-3.9*	x	3	84*	22	i
Cc1cccc(CSCCNC(=O)c2ccc(N(C)S(=O)(=O)c3ccccc3)cc2)c1	i	-0.025	4	3	-3	1	x
CC(=O)Oc1ccc(OC(C)=O)c(SCCCCCCl)c1	i	-4.6*	1	5	-332	4	+
O=C(CC1Sc2ncnn2C1=O)Nc1ccc(Br)cc1 (stereo unspecified)	i	-3.6*	-2	2	17	17	i
O=C(Nc1ccc(N2CCOCC2)nc1)c1ccccc1Cl	x	-0.089	-2	x	-6	x	x
CCOC(=O)c1ccc(NC(=S)N(CCCN2CCN(C)CC2)Cc2cccs2)cc1	i	1.2	1	5	21	40	x
CCOCCCNC(=O)c1cc2c(-c3ccc(Cl)cc3)nn(C)c2s1	i	-0.48	x	5	55	7	x
Cc1cccc(C(C)(C)C)c1OCCN1CCCC1	i	-0.24	-1	2	19	6	x
Cn1c(=O)[nH]c(=O)c2c1nc1n2CC(COc2ccc3ccccc3c2)O1 (stereo unspecified)	x	-0.32	0	x	8	x	x
CCOC(=O)C(=Cc1ccc(F)cc1)C(=O)OCC	i	-5.2*	2	1	51	7	+
CC(C)N(CC(=O)Nc1ccc(Cl)cc1C(F)(F)F)C(=O)CCl	i	-7.1*	x	3	-49	3	+
COc1ccc(-n2ncc(Cl)c(Cl)c2=O)cc1	i	-6.8*	0	3	70	82*	+
N#Cc1ccccc1Cn1cc(/C=C/[N+](=O)[O-])c2ccccc21	i	-4.7*	0	11	-20	87*	+
CCc1nnc(NS(=O)(=O)c2ccc(Nc3ccc4nonc4c3[N+](=O)[O-])cc2)s1	i	0.14	2	4	10	-3	x
CCCCNc1c2c3c(cccc3n(C)c1=O)C(=O)c1ccccc1-2	i	-5.1*	2	27*	82*	6	+

Assay outcomes: PubChem, several laboratories
